Measured values gathered from unrelated publications.
Each line is one published result; the experiments were not run side by side.
TAOK2: Serine/threonine-protein kinase TAO2 (TAOK2, Homo sapiens, UniProt Q9UL54)
PAK5: Serine/threonine-protein kinase PAK 5 (PAK5, Homo sapiens, UniProt Q9P286)

SMILES	target	test	test system	conditions	measurement	result
COc1cc(Nc2ncc(F)c(Nc3ccc4c(n3)NC(=O)C(C)(C)O4)n2)cc(OC)c1OC	TAOK2	binding		10 µM	inhibition	88%
Cn1cc(-c2cc(F)cc(N3CCn4c(cc5c4CCCC5)C3=O)c2CO)cc(Nc2ccc(N3CCN(C4COC4)CC3)cn2)c1=O	Phosphatidylinositol 4-phosphate 3-kinase C2 domain-containing subunit alpha (PIK3C2A, Homo sapiens, UniProt O00443)	enzyme activity, inhibitor		0.1 µM	inhibition	-2%
Nc1ncc(-c2nc(N3CCOCC3)nc(N3CCOCC3)n2)c(C(F)F)n1	cGMP-inhibited 3',5'-cyclic phosphodiesterase 3A (PDE3A, Homo sapiens, UniProt Q14432)	enzyme activity, inhibitor		10 µM	remaining activity	39.1%
C#Cc1n[nH]c2c(-c3cn([C@@H](C)c4ccccn4)c(=O)[nH]c3=O)cc(F)cc12	PAK5	enzyme activity, inhibitor		0.1 µM	inhibition	5.1%
CC[C@H](C)[C@@H](C(=O)O[C@@H](CC(C)C)C(=O)N[C@@H](CC(C)C)C(=O)N[C@@H](C)/C=C/C(=O)N1C(=O)C=C(OC)[C@@H]1C)N(C)C	Falcipain-3 (FP3, Plasmodium falciparum 3D7, UniProt Q8IIL0)	enzyme activity, inhibitor, fluorescence		pH 6	kinact/KI	7030 M⁻¹ s⁻¹
COc1ncccc1-c1cnn2ccc(N3CCN(C(=O)OC(C)C)CC3)nc12	TAOK2	binding, competition with immobilised ligand		1 µM	remaining binding	64%
CCN(CC)CCCC[C@H](NC(=O)[C@H](CC(C)C)NC(=O)[C@H](C)NC(=O)[C@H](Cc1ccccc1)NC(=O)c1ccc(C(C)(C)C)cc1)C(=O)N[C@@H](CO)C(=O)OC	Bromodomain-containing protein 1, bromodomain (BRD1, Homo sapiens, UniProt O95696)	thermal stability, DSF		25 µM	ΔTm	0.49 °C
Cc1nn(C)cc1-c1nc2c(N3CCN(Cc4ccc(Cl)cc4)CC3)c(Cl)cnc2[nH]1	Rhodopsin kinase GRK1 (GRK1, Homo sapiens, UniProt Q15835)	binding, competition with immobilised ligand		1 µM	remaining binding	100%
C=C(C)[C@@H]1CCC(C)=C[C@H]1c1c(O)cc(CCC)cc1O	Polyunsaturated fatty acid lipoxygenase ALOX12 (ALOX12, Homo sapiens, UniProt P18054)	enzyme activity in cells, inhibitor	PMNL	10 µM	remaining activity	110%
Cn1cc(-c2cccc(N3CCc4c(sc5c4CC(C)(C)C5)C3=O)c2CO)cc(Nc2ccncn2)c1=O	Serine/threonine-protein kinase PAK 3 (PAK3, Homo sapiens, UniProt O75914)	enzyme activity, inhibitor		1 µM	inhibition	-3%
C#Cc1n[nH]c2c(-c3cn([C@@H](C)c4ccccc4)c(=O)[nH]c3=O)cc(F)cc12	PAK5	enzyme activity, inhibitor		0.1 µM	inhibition	4.5%
